Measurements from ChEMBL document CHEMBL3608286, “Azaphilone and Diphenyl Ether Derivatives from a Gorgonian-Derived Strain of the Fungus Penicillium pinophilum” (J Nat Prod, 2015).
In brackets after ≈: the same amount, converted by molar mass.

Key:
Amphibalanus amphitrite [1] = assay: Antifouling activity against larval settlements of Balanus amphitrite Darwin cyprids; format: functional, organism-based
In short: (§1)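 Barnacle cyprid larvae tested for inhibition of settlement, following a procedure from earlier literature. SeaNine 211 served as the positive control. EC50 was taken for settlement inhibition and LC50 for larval toxicity, with LC50/EC50 as the ratio.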

Amphibalanus amphitrite [2] = assay: Selectivity index, ratio of CC50 for Balanus amphitrite Darwin cyprids to EC50 for antifouling activity against larval settlements of Balanus amphitrite Darwin cyprids; in short: as §1
HeLa = assay: Cytotoxicity against human HeLa cells by neutral red method; format: functional, cell-based
In short: (§2)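 Human cancer cell lines (HeLa, Hep-2, RD) assayed by Neutral Red uptake, giving IC50. Adriamycin was the positive control.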

[3] = Cytotoxicity against human Hep2 cells by neutral red method; format: functional, cell-based; conditions: HEp-2; in short: as §2
RD = assay: Cytotoxicity against human RD cells by neutral red method; format: functional, cell-based; in short: as §2
[4] = Amphibalanus amphitrite, Darwin, read-out: EC50

Compound | EC50 (Amphibalanus amphitrite [1]) | EC50 (Amphibalanus amphitrite [1]; [4]) [µg/mL] | Ratio CC50/EC50 (Amphibalanus amphitrite [2]) | other results
C/C=C/C1=CC2=CC(=O)[C@@](C)(O)[C@@H](OC(=O)c3c(C)cc(O)cc3O)C2=CO1 | Not Active | – | – | –
COc1c([C@@H](O)CC(C)(C)O)ccc2c1C(=O)OCc1cc(C)cc(O)c1O2 | – | 20 (≈ 51.5 µM) | >50 | –
CCCCCCCCn1sc(Cl)c(Cl)c1=O | – | 1.2 (≈ 4.25 µM) | 20.3 | –
COc1c([C@@H](O)CC(C)C)ccc2c1C(=O)OCc1cc(CO)cc(O)c1O2 | – | 6 (≈ 15.4 µM) | >50 | IC50 (HeLa): 6.1 µM
Cc1cc(O)cc(O)c1C(=O)O[C@]1(C)C(=O)C2=C(C=C(/C=C/C(=O)O)OC2)C[C@H]1O | Not Active | – | – | –
Cc1cc(O)cc(O)c1C(=O)O[C@]1(C)C(=O)C=C2C=C(/C=C/CO)OC[C@H]2[C@@H]1O | Not Active | – | – | –
COc1c([C@H](CC(C)C)OC(C)=O)ccc2c1C(=O)OCc1cc(C)cc(O)c1O2 | – | 10 (≈ 24.1 µM) | >50 | –
C/C=C/C1=CC2=CC(=O)[C@@](C)(OC(=O)c3c(C)cc(O)cc3O)C(=O)C2=CO1 | Not Active | – | – | –
Cc1cc(O)cc(O)c1C(=O)O[C@H]1[C@@H]2COC(CC(C)O)=CC2=CC(=O)[C@@]1(C)O (some centres undefined) | Not Active | – | – | –
Cc1cc(O)cc(O)c1C(=O)O[C@H]1[C@@H]2COC(/C=C/CO)=CC2=CC(=O)[C@@]1(C)O [PINOPHILIN B] | Not Active | – | – | –
Cc1cc(O)cc(O)c1C(=O)O[C@]1(C)C(=O)C=C2C=C(/C=C/C(=O)O)OC=C2C1=O | Not Active | – | – | –
COc1c([C@@H](O)CC(C)C)ccc2c1C(=O)OCc1cc(C)cc(O)c1O2 [PENICILLIDE] | – | 2.6 (≈ 6.98 µM) | >50 | IC50 [3]: 6.7 µM; IC50 (RD): 7.8 µM
C/C=C/C1=CC2=CC(=O)[C@@](C)(O)[C@@H](OC(=O)c3c(C)cc(O)cc3O)[C@@H]2CO1 | Not Active | – | – | –
COc1cccc2c1C(=O)c1c(O)c3c(c(O)c1C2=O)C[C@@](O)(C(=O)CO)C[C@@H]3O[C@H]1C[C@H](N)[C@H](O)[C@H](C)O1 [DOXORUBICIN] | – | – | – | IC50 [3]: 1.5 µM; IC50 (RD): 2 µM
Cc1cc(O)cc(O)c1C(=O)O[C@]1(C)C(=O)C=C2C=C(/C=C/CO)OC=C2C1=O | Not Active | – | – | –
